Assays:
Rattus norvegicus [1] = experiment: Effect on very low density Triglycerides Holtzman rats after 14 days administration; type: functional
Summary of the method: (§1)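 Holtzman male rats (~400 g) received drug at 20 (mg/kg)/day for 14 days. On day 14, blood was collected from the abdominal aorta and serum was separated by centrifugation at 3500 rpm. Lipid content of the lipoprotein fractions was then determined.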

Mus musculus [2] = species: Mus musculus; experiment: In vitro effect on CF1 male mouse on phosphatidate phosphohydrolase; type: functional
Mus musculus [3] = experiment: In vitro effect on CF1 male mouse on acyltransferase after 16 days at a dose of 20 (mg/kg)/day; type: functional
Summary of the method: (§2)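 In vivo enzyme study. CF₁ male mice were dosed ip for 16 days in 1% CMC, and liver was homogenised to 10% in 0.25 M sucrose with 0.001 M EDTA. Enzymes assayed: acetyl-CoA synthetase as hydroxamate at 540 nm after 30 min at 37 °C; HMG CoA reductase with [1-¹⁴C]acetate in 9000g supernatant for 60 min at 37 °C; fatty acid synthetase with [2-¹⁴C]malonyl-CoA; acyltransferase with [³H]glycerol 3-phosphate and microsomes for 10 min; phosphatidate phosphohydrolase as released phosphate at 820 nm after 30 min. N = 6; reported as % control.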

Mus musculus [4] = experiment: Effect on cholesterol from CF1 male mice after 16 days at a dose of 20 (mg/kg/day); type: functional
Summary of the method: (§3)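 CF1 male mice dosed ip for 16 days at 10–60 (mg/kg)/day; liver taken and 10% homogenate made in 0.25 M sucrose + 0.001 M EDTA; aliquot extracted by Folch and Bligh–Dyer methods, mg lipid weighed, cholesterol measured by Liebermann–Burchard method; n = 6; % of 1% CMC control.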

Mus musculus [5] = experiment: In vitro effect on CF1 male mouse on acyltransferase after 16 days at a dose of 10 (mg/kg)/day; type: functional; summary of the method: as §2
Mus musculus [6] = species: Mus musculus; experiment: In vitro effect on CF1 male mouse on acyltransferase; type: functional
Mus musculus [7] = experiment: Effect on Serum cholesterol levels on CF1 male mice at a dose of 25 (mg/kg)/day after 16 days; type: functional
Summary of the method: (§4)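 CF1 male mice (~25 g), drug suspended in 1% carboxymethylcellulose in water, given ip daily for 16 days; n = 6; vehicle control. Tail-vein blood on days 9 and 16, serum cholesterol by modified Liebermann–Burchard reaction; day-14 serum triglyceride by commercial kit; expressed as % control.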

Mus musculus [8] = experiment: In vitro effect on CF1 male mouse on phosphatidate phosphohydrolase after 16 days at a dose of 40 (mg/kg)/day; type: functional
Summary of the method: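 CF1 male mice dosed ip daily for 16 days, drug suspended in 1% carboxymethylcellulose; liver taken as 10% homogenate in 0.25 M sucrose + 0.001 M EDTA. Phosphatidate phosphohydrolase measured as inorganic phosphate released from phosphatidic acid after 30 min, developed with ascorbic acid/ammonium molybdate, read at 820 nm. Expressed as % of 1% CMC vehicle control; N = 6.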

Mus musculus [9] = species: Mus musculus; experiment: In vitro effect on CF1 male mouse on Ac-CoA synthetase; type: functional
Summary of the method: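 In vitro test on 10% CF₁ male mouse liver homogenate (0.25 M sucrose, 0.001 M EDTA) with 2.5 μmol test drug. Assays: acetyl-CoA synthetase and citrate lyase as hydroxamate at 540 nm, 30 min, 37 °C; citrate exchange from [¹⁴C]citrate-loaded mitochondria after 10 min with drug; side-chain oxidation by ¹⁴CO₂ from [26-¹⁴C]cholesterol, 18 h, 37 °C; acetyl-CoA carboxylase by [¹⁴C]bicarbonate fixation after 30 min polymerization then 30 min at 37 °C.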

Mus musculus [10] = experiment: In vitro effect on CF1 male mouse on Ac-CoA synthetase after 16 days at a dose of 40 (mg/kg)/day; type: functional; summary of the method: as §2
Rattus norvegicus [11] = experiment: Effect on Serum triglceride levels on Holtzman rats at a dose of 20 (mg/kg)/day after 14 days; type: functional
Summary of the method: (§5)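 Holtzman male rats (~200 g) dosed orally by intubation needle daily for 16 days, drug suspended in 1% carboxymethylcellulose; n = 6; vehicle control. Tail-vein serum cholesterol on days 9 and 16 by modified Liebermann–Burchard reaction; day-14 serum triglyceride by commercial kit; % control.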

Mus musculus [12] = experiment: In vivo effect on CF1 male mouse on Lipid content after 16 days at a dose of 20 (mg/kg)/day
Mus musculus [13] = experiment: Effect on Serum triglceride levels on CF1 male mice at a dose of 100 (mg/kg)/day after 14 days; type: functional; summary of the method: as §4
Mus musculus [14] = experiment: In vitro effect on CF1 male mouse on HMGCoA reductase after 16 days at a dose of 60 (mg/kg)/day; type: functional; summary of the method: as §2
Mus musculus [15] = experiment: Effect on Serum triglyceride levels on CF1 male mice at a dose of 20 (mg/kg)/day after 14 days; type: functional; summary of the method: as §4
Rattus norvegicus [16] = experiment: Effect on Serum cholesterol levels on Holtzman rats at a dose of 20 (mg/kg)/day after 9 days; type: functional; summary of the method: as §5
Mus musculus [17] = experiment: Effect on Serum triglceride levels on CF1 male mice at a dose of 50 (mg/kg)/day after 14 days; type: functional; summary of the method: as §4
Rattus norvegicus [18] = experiment: Effect on high density Triglycerides Holtzman rats after 14 days administration; type: functional
Summary of the method: (§6)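 Holtzman male rats (~400 g) given drug at 20 (mg/kg)/day for 14 days; on day 14 blood taken from the abdominal aorta and serum separated by centrifugation at 3500 rpm; lipid and protein content of the lipoprotein fractions measured.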

Rattus norvegicus [19] = experiment: Effect on neutral lipids Holtzman rats after 14 days administration; type: functional
Rattus norvegicus [20] = experiment: Effect on high density Protein Holtzman rats after 14 days administration; type: functional; summary of the method: as §6
Mus musculus [21] = experiment: Effect on mg of lipid from CF1 male mice after 16 days at a dose of 20 (mg/kg/day); type: functional; summary of the method: as §3
Mus musculus [22] = experiment: In vitro effect on CF1 male mouse on HMGCoA reductase after 16 days at a dose of 20 (mg/kg)/day; type: functional; summary of the method: as §2
Rattus norvegicus [23] = experiment: Effect on Chylomicrons of neutral lipids Holtzman rats after 14 days administration; type: functional; summary of the method: as §6
Mus musculus [24] = experiment: Effect on cholesterol from CF1 male mice after 16 days at a dose of 40 (mg/kg/day); type: functional; summary of the method: as §3
Rattus norvegicus [25] = experiment: Effect on Serum cholesterol levels on Holtzman rats at a dose of 10 (mg/kg)/day after 9 days; type: functional; summary of the method: as §5
Mus musculus [26] = experiment: In vitro effect on CF1 male mouse on phosphatidate phosphohydrolase after 16 days at a dose of 20 (mg/kg)/day; type: functional; summary of the method: as §2
Mus musculus [27] = species: Mus musculus; experiment: In vitro effect on CF1 male mouse on Fatty acid synthetase; type: functional
Rattus norvegicus [28] = experiment: Effect on very low density Protein Holtzman rats after 14 days administration; type: functional; summary of the method: as §1
Mus musculus [29] = experiment: Effect on cholesterol from CF1 male mice after 16 days at a dose of 10 (mg/kg/day); type: functional; summary of the method: as §3
Mus musculus [30] = experiment: Effect on phospholipids from CF1 male mice after 16 days at a dose of 10 (mg/kg/day); type: functional
Summary of the method: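 Dosing was ip in CF₁ male mice (~25 g) for 16 days, with compound suspended in 1% carboxymethylcellulose. Liver was then taken and homogenised to 10% in 0.25 M sucrose with 0.001 M EDTA. Lipid was extracted from a 2 mL aliquot by the Folch and Bligh–Dyer methods and total mg of lipid was weighed. Cholesterol (Liebermann–Burchard), triglycerides (kit), neutral lipids and phospholipids were then measured; N = 6; reported as % of vehicle control.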

Rattus norvegicus [31] = experiment: Effect on low density Phospholipids Holtzman rats after 14 days administration; type: functional; summary of the method: as §6
Mus musculus [32] = experiment: In vitro effect on CF1 male mouse on Fatty acid synthetase after 16 days at a dose of 60 (mg/kg)/day; type: functional; summary of the method: as §2
Rattus norvegicus [33] = experiment: Effect on very low density neutral lipids Holtzman rats after 14 days administration; type: functional; summary of the method: as §1

CC(=O)c1ccccc1N1C(=O)c2ccccc2C1=O
Control (Rattus norvegicus [1]): 46%
Control (Mus musculus [2]): 65%
Control (Mus musculus [3]): 41%
Control (Mus musculus [4]): 73%
Control (Mus musculus [5]): 35%
Control (Mus musculus [6]): 54%
Control (Mus musculus [7]): 38%
Control (Mus musculus [8]): 54%
Control (Mus musculus [9]): 63%
Control (Mus musculus [10]): 59%
Control (Rattus norvegicus [11]): 61%
Control (Mus musculus [12]): 85%
Control (Mus musculus [13]): 59%
Control (Mus musculus [14]): 94%
Control (Mus musculus [15]): 56%
Control (Rattus norvegicus [16]): 76%
Control (Mus musculus [17]): 53%
Control (Rattus norvegicus [18]): 63%
Control (Rattus norvegicus [19]): 55%
Control (Rattus norvegicus [20]): 80%
Control (Mus musculus [21]): 85%
Control (Mus musculus [22]): 81%
Control (Rattus norvegicus [23]): 50%
Control (Mus musculus [24]): 71%
Control (Rattus norvegicus [25]): 66%
Control (Mus musculus [26]): 68%
Control (Mus musculus [27]): 107%
Control (Rattus norvegicus [28]): 66%
Control (Mus musculus [29]): 73%
Control (Mus musculus [30]): 90%
Control (Rattus norvegicus [31]): 87%
Control (Mus musculus [32]): 100%
Control (Rattus norvegicus [33]): 81%
